ChEMBL document CHEMBL1759833, “Synthesis and biological evaluation of some 4-functionalized-pyrazoles as antimicrobial agents” (2011)
Values after ≈ are worked out from the molar mass of the structure shown.

What was measured:
Assay type in all cases: functional
Aspergillus niger = assay: Antifungal activity against Aspergillus niger MTCC 282 assessed as inhibition of mycelial growth for 7 days by poisoned food method
Outline: (§1)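 Poisoned food method. Compound at 4.0 mg/mL in DMSO was mixed into agar, poured and solidified at room temperature. Each plate was inoculated centrally with an 8 mm plug from an actively growing colony and incubated at 25 °C for 7 days. Colony diameter was converted to percent mycelial inhibition, in triplicate. Controls were DMSO (negative) and fluconazole (positive).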

Aspergillus flavus = assay: Antifungal activity against Aspergillus flavus MTCC 871 assessed as inhibition of mycelial growth for 7 days by poisoned food method; outline: as §1
Staphylococcus aureus [1] = assay: Antibacterial activity against Staphylococcus aureus MTCC 96 for 24 hrs by macrodilution method; conditions: MTCC 96, 24 h
Outline: (§2)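 MIC by NCCLS macrodilution tube method. Tubes were inoculated with bacteria at 1.5 × 10⁸ cfu/mL and incubated at 37 °C for 24 h. Turbidity was scored visually. Ciprofloxacin served as control.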

Bacillus subtilis [2] = assay: Antibacterial activity against Bacillus subtilis MTCC 121 for 24 hrs by agar diffusion method
Outline: (§3)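 Agar well diffusion on Mueller Hinton agar plates swabbed with bacterial suspension of approx. 1.5 × 10⁸ cfu/mL. 8 mm wells were loaded with compound at 4.0 mg/mL in DMSO. Plates were incubated 37 °C for 24 h. Read-out was inhibition zone diameter in mm, including the 8 mm well, as mean of three replicates. Controls were DMSO (negative) and ciprofloxacin (positive).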

Bacillus subtilis [3] = assay: Antibacterial activity against Bacillus subtilis MTCC 121 for 24 hrs by macrodilution method; conditions: MTCC 121, 24 h; outline: as §2
Staphylococcus aureus [4] = assay: Antibacterial activity against Staphylococcus aureus MTCC 96 for 24 hrs by agar diffusion method; outline: as §3

SMILES	inhibition (INH) (Aspergillus niger)	inhibition (INH) (Aspergillus flavus)	MIC (Staphylococcus aureus [1])	diameter of the inhibition zone (DIZ) (Bacillus subtilis [2])	MIC (Bacillus subtilis [3])	diameter of the inhibition zone (DIZ) (Staphylococcus aureus [4])
NS(=O)(=O)c1ccc(-n2cc(C(=O)O)c(-c3ccccc3)n2)cc1	50%	55.5%	128 µg/mL (≈ 373 µM)	16.6 mm	128 µg/mL (≈ 373 µM)	15.3 mm
Cc1ccc(-c2nn(-c3ccc(S(N)(=O)=O)cc3)cc2C(=O)O)cc1	46.6%	51.1%	> 128 µg/mL	17.3 mm	64 µg/mL (≈ 179 µM)	14.6 mm
COc1ccc(-c2nn(-c3ccc(S(N)(=O)=O)cc3)cc2C(=O)O)cc1	44.4%	44.4%	128 µg/mL (≈ 343 µM)	17 mm	64 µg/mL (≈ 171 µM)	15.6 mm
NS(=O)(=O)c1ccc(-n2cc(C(=O)O)c(-c3ccc(F)cc3)n2)cc1	52.5%	48.8%	128 µg/mL (≈ 354 µM)	18.6 mm	64 µg/mL (≈ 177 µM)	15 mm
NS(=O)(=O)c1ccc(-n2cc(C(=O)O)c(-c3ccc(Cl)cc3)n2)cc1	45.5%	44.4%	64 µg/mL (≈ 169 µM)	21.6 mm	32 µg/mL (≈ 84.7 µM)	18.6 mm
NC(=S)c1cn(-c2ccc(S(N)(=O)=O)cc2)nc1-c1ccc(F)cc1	44.4%	61.1%	64 µg/mL (≈ 170 µM)	15.3 mm	128 µg/mL (≈ 340 µM)	17.6 mm
NC(=S)c1cn(-c2ccc(S(N)(=O)=O)cc2)nc1-c1ccc(Cl)cc1	50%	52.5%	64 µg/mL (≈ 163 µM)	14.6 mm	> 128 µg/mL	18.3 mm
NC(=S)c1cn(-c2ccc(S(N)(=O)=O)cc2)nc1-c1ccc(Br)cc1	44.4%	51.1%	32 µg/mL (≈ 73.2 µM)	18.3 mm	64 µg/mL (≈ 146 µM)	21.6 mm
NC(=S)c1cn(-c2ccc(S(N)(=O)=O)cc2)nc1-c1cccs1	61.1%	55.5%	64 µg/mL (≈ 176 µM)	17.6 mm	64 µg/mL (≈ 176 µM)	20.3 mm
NS(=O)(=O)c1ccc(-n2cc(C(=O)O)c(-c3ccc(Br)cc3)n2)cc1	51.1%	45.5%	128 µg/mL (≈ 303 µM)	14.3 mm	> 128 µg/mL	15.6 mm
NS(=O)(=O)c1ccc(-n2cc(C(=O)O)c(-c3ccc([N+](=O)[O-])cc3)n2)cc1	61.1%	57.7%	> 128 µg/mL	15 mm	128 µg/mL (≈ 330 µM)	14.6 mm
NS(=O)(=O)c1ccc(-n2cc(C(=O)O)c(-c3cccs3)n2)cc1	57.7%	55.5%	64 µg/mL (≈ 183 µM)	15.6 mm	128 µg/mL (≈ 366 µM)	18.6 mm
NC(=S)c1cn(-c2ccc(S(N)(=O)=O)cc2)nc1-c1ccccc1	50%	53.3%	128 µg/mL (≈ 357 µM)	15 mm	128 µg/mL (≈ 357 µM)	15.3 mm
Cc1ccc(-c2nn(-c3ccc(S(N)(=O)=O)cc3)cc2C(N)=S)cc1	44.4%	51.1%	32 µg/mL (≈ 85.9 µM)	16.3 mm	128 µg/mL (≈ 344 µM)	21.6 mm
COc1ccc(-c2nn(-c3ccc(S(N)(=O)=O)cc3)cc2C(N)=S)cc1	55.5%	57.7%	128 µg/mL (≈ 329 µM)	15.6 mm	128 µg/mL (≈ 329 µM)	16.6 mm
O=C(O)c1cn(C2CC2)c2cc(N3CCNCC3)c(F)cc2c1=O [CIPROFLOXACIN]	–	–	5 µg/mL (≈ 15.1 µM)	26.3 mm	5 µg/mL (≈ 15.1 µM)	27.6 mm
OC(Cn1cncn1)(Cn1cncn1)c1ccc(F)cc1F [FLUCONAZOLE]	75.3%	74.6%	–	–	–	–
